According to publication PMC3371134 (Journal of Neurochemistry, 2012):
Entries after “also recorded” stand apart in the source; their conditions may differ.

What was measured:
centrin 2 (Cetn2) = test: Yeast two-hybrid; type: binding, mouse; conditions: LexA and VP16 fusions, lacZ reporter, X-gal
Procedure, shortened: (§1)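 Mouse coding sequences (from brain cDNA) were cloned as galactose-inducible LexA and VP16 fusions and co-transformed into S260 yeast, selected on glucose Trp−/Ura− plates. Colonies on filters were switched to galactose for induction, then assayed for lacZ with X-gal. Autoactivation was checked against LexA/VP16 control vectors. Blue within 1 h was scored positive; blue at 2–4 h was scored weak.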

calmodulin-Sepharose = test: CaM-Sepharose pulldown of Myc-tagged proteins expressed in COS-7 cells; type: binding
Procedure, shortened: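 Myc-tagged mouse constructs (from brain cDNA) were expressed in COS-7 cells, grown in DMEM/10% FBS at 37°C and transfected at 80% confluency with 3 μg plasmid. After 48 h, cells were lysed 30 min at 4°C in TX-buffer (50 mM Tris-HCl pH 6.9, 0.5% Triton X-100, protease inhibitors). Cleared lysate was incubated overnight at 4°C with CaM-Sepharose, then washed 3× and detected by SDS-PAGE/anti-Myc (9E10) western blot with ECL.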

calcineurin B (CnB) = test: Yeast two-hybrid; type: binding, mouse; conditions: LexA and VP16 fusions, lacZ reporter, X-gal
Procedure, shortened: as §1

[1] = tested on: calmodulin-like 4 (Calml4); test: Yeast two-hybrid; type: binding, mouse; conditions: LexA and VP16 fusions, lacZ reporter, X-gal
Procedure, shortened: as §1

calneuron 1 (Caln1) = test: Yeast two-hybrid; type: binding, mouse; conditions: LexA and VP16 fusions, lacZ reporter, X-gal
Procedure, shortened: as §1

B1: Pcp4l1: small neuronal IQ motif protein, 68 amino acids, full length (protein)
chain: MSELNTKTPPAANQASDPEEKGKPGSIKKAEEEEEIDIDLTAPETEKAALAIQGKFRRFQKRKKDSSS
modifications: left off: Myc, end not stated, kept
- interaction with Cetn2 in Y2H (centrin 2 (Cetn2)): no binding was detected
- CaM-Sepharose pulldown, calcium-replete (calmodulin-Sepharose; 5mM CaCl2, TX-buffer pH 6.9, overnight at 4°C, anti-Myc western blot): binds weakly or not at all to CaM; also recorded: interacts poorly with CaM in both low and high calcium conditions
- calcium dependence of CaM binding / overall CaM binding (calmodulin-Sepharose; 5mM CaCl2 or 5mM EGTA, summary in Discussion): little or no binding in either calcium poor or replete conditions
- CaM-Sepharose pulldown, calcium-poor (calmodulin-Sepharose; 5mM EGTA, TX-buffer pH 6.9, overnight at 4°C, anti-Myc western blot): binds weakly or not at all to CaM; also recorded: interacts poorly with CaM in both low and high calcium conditions
- interaction with CnB in Y2H (calcineurin B (CnB)): no binding was detected
- interaction with Calml4 in Y2H [1]: no binding was detected
- interaction with Caln1 in Y2H (calneuron 1 (Caln1)): no binding was detected
